According to publication PMC4304477 (Journal of the American Chemical Society, 2014):

What was measured:
[1] = system: AmpC β-lactamase production; conditions: background statement, no reference given; cited from earlier work
PBPs, including PBP4 = conditions: background statement, no reference given; cited from earlier work
P. aeruginosa PBP4 = assay type: biochemical
Method in brief: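 His-tagged P. aeruginosa PBP4 (residues 23–476) was expressed in E. coli Lemo21(DE3), passed twice over a chelating column and dialysed into 50 mM Tris pH 7.6, 0.5 M NaCl. It was used within 5 days and quantified by A280 (ε 62 005 M–1cm–1). Synthetic substrate at 0.125–5 mM was reacted in 50 mM Tris, 0.1 M NaCl, pH 7.6, 25 °C. After 30 min, one volume of 0.2% TFA was added. D-Ala-loss products were quantified by C18 HPLC against an internal standard to give steady-state kcat and Km.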

Row | kcat comparison in words (P. aeruginosa PBP4; 18 vs 19, pH 7.6, 25 °C) | Molecule | AmpC β-lactamase induction [1] | PBP inhibition (PBPs, including PBP4) | turnover product (P. aeruginosa PBP4; PBP4, t = 30 min, LC/MS TIC, comparison with authentic synthetic 31)
1 |  | CO[C@@]1(NC(=O)Cc2cccs2)C(=O)N2C(C(=O)O)=C(COC(N)=O)CS[C@@H]21 [cefoxitin] | a high inducer of AmpC β-lactamase production | inhibits PBPs, including PBP4 | 
2 | slightly higher than for 19 | NAM-L-Ala-D-γ-Glu-meso-DAP-D-Ala-D-Ala [Compound 18] |  |  | This new peak was proven to be compound 31
